What all share (type): ADME, cell-based, Canis lupus familiaris
What all share (details): dog

In data set [1] the test system is MDCK. Briefly: Apparent permeability from apical to basal side of MDCK cells expressing MDR1 at 2 uM by LC-MS/MS analysis. An outline of the steps:
(§1)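 MDR1-MDCK monolayers grown on PET inserts (seeded 2 × 10⁵ cells/cm², 4-6 days to confluence). Compound diluted from 10 mM stock into HBSS pH 7.4 to 2 μM, dosed apically or basolaterally. Analyte quantified by LC-MS/MS as analyte/IS peak area ratio. Papp from 0.084 cm² monolayer area and initial donor concentration. Triplicate, reported as means.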

The subject of data set [2] is MDCK. Briefly: Efflux ratio of apparent permeability from basal to apical side to apical to basal side of MDCK cells expressing MDR1 at 2 uM by LC-MS/MS analysis.
The subject of data set [3] is MDCK. The data set is described as follows: Apparent permeability from basal to apical side of MDCK cells expressing MDR1 at 2 uM by LC-MS/MS analysis. In short, it runs like this:
as §1

One may read the Papp as a coefficient for how fast a substance crosses the barrier. With `N#CCNC(=O)[C@H](Cc1c[nH]cn1)NC(=O)OCc1ccccc1`, the figures for the Papp in data set [1] and in data set [3] were 0.51 ×10⁻⁶ cm/s and 2.94 ×10⁻⁶ cm/s, respectively. Besides, the Ratio in data set [2] is listed as 5.8.
Regarding `NC(=O)[C@H](Cc1ccccc1)NC(=O)OCc1ccccc1`, the figures for the Papp in data set [1] and in data set [3] were 24.6 ×10⁻⁶ cm/s and 21.1 ×10⁻⁶ cm/s, respectively. Also, the Ratio in data set [2] came to 0.86.
The like results for `NC(=O)[C@H](Cc1ccncc1)NC(=O)OCc1ccccc1` were, in that order, 4.31 ×10⁻⁶ cm/s, 13.4 ×10⁻⁶ cm/s and 3.1.

The values above are taken from ChEMBL document CHEMBL2040742, “Predicting and improving the membrane permeability of peptidic small molecules” (J Med Chem, 2012).
